Here are results for two molecules from ChEMBL document CHEMBL5107950, “Structure-based design of haloperidol analogues as inhibitors of acetyltransferase Eis from Mycobacterium tuberculosis to overcome kanamycin resistance” (RSC Med Chem, 2021).

Converted amounts (≈) assume the structure as drawn. Bounds are passed on as bounds.

One series has as its target T1, N-acetyltransferase Eis (Mycobacterium tuberculosis (strain ATCC 25618 / H37Rv), UniProt P9WFK7).
T1 sequence (P9WFK7 whole entry): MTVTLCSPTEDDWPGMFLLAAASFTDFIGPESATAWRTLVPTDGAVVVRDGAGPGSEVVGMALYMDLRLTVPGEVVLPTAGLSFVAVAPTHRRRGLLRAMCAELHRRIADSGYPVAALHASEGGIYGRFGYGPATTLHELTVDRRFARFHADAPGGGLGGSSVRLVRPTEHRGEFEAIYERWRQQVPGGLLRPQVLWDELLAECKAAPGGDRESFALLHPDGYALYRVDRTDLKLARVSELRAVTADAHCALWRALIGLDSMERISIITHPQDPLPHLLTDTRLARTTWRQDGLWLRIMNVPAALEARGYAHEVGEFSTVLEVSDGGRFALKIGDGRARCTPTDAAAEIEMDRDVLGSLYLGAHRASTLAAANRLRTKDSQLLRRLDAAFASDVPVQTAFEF
Kind of series: Inhibition of Mycobacterium tuberculosis Eis assessed as Eis-mediated kanamycin acetylation preincubated for 10 mins followed by substrate addition and measured for 2 to 5 mins using acetyl-CoA as substrate in presence of kanamycin by UV-Vis spectroscopy analysis. In a few lines:
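Recombinant Eis (1 µM) mixed with KAN (400 µM) in 50 mM Tris-HCl pH 8.0 and preincubated 10 min with 5-fold serially diluted inhibitor (10% DMSO in buffer). Reaction started with AcCoA and DTNB (2 mM each, as added). Absorbance read every 30 s for 20 min. Initial rates (first 2-5 min) fitted to Hill plot for IC50. At least triplicate.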

Series [1] has as its system Mycobacterium tuberculosis. Kind of series: Potentiation of kanamycin-induced antibacterial activity against Mycobacterium tuberculosis H37Rv assessed as kanamycin MIC incubated for 1 day followed by kanamycin addition for 6 days and by Alamar blue assay. Type of series: functional. The settings on record: 168 h, time 7 day. In a few lines:
(§1)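 Mtb in 7H9 + 10% ADC, 0.05% Tween 80, 0.4% glycerol at 37 °C. Inoculum adjusted to OD600 0.2, diluted 1:25. Cells preincubated 24 h at 37 °C with compound (100 µL of 200 µM solution). KAN then added: H37Rv at 2.5 and 1.25 µg/mL; K204 at 10, 5, 2.5, 1.25 µg/mL. Incubated 6 days, AlamarBlue added, colour read at 24 and 48 h. MIC = lowest KAN with no colour change. At least twice in duplicate.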

The test system of series [2] is Mycobacterium tuberculosis. The series is described as follows: Potentiation of kanamycin-induced antibacterial activity against Mycobacterium tuberculosis K204 assessed as kanamycin MIC incubated for 1 day followed by kanamycin addition for 6 days and by Alamar blue assay. Type of series: functional. The settings on record: K204, 168 h, time 7 day. In a few lines: as §1

The test system of series [3] is Mycolicibacterium smegmatis. Kind of series: Antibacterial activity against Mycobacterium smegmatis mc2 155 assessed as inhibition of bacterial growth incubated upto 3 weeks hrs by resazurin dye based double-dilution method. Conditions: mc2 155, 504 h. The class given is functional. In a few lines: (§2)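 Double-dilution broth MIC. Media: M. smegmatis, Mueller-Hinton; M. abscessus, 7H9 + 0.05% Tween80 + 0.4% glycerol; mc²6230, 7H9 + 0.05% tyloxapol, 0.5% glycerol, 10% OADC, 0.2% casamino acids, 24 µg/mL pantothenate; other mycobacteria, 7H9 + 0.05% Tween80, 0.4% glycerol, 10% ADC. Inoculum from agar set to 0.5 McFarland, then diluted 1:100.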
Background: Resazurin is reduced to fluorescent resorufin, in cell work by metabolically active cells.

Series [4] relates to Mycobacteroides abscessus. The series is described as follows: Antibacterial activity against Mycobacterium abscessus ATCC 19977 assessed as inhibition of bacterial growth incubated upto 3 weeks hrs by resazurin dye based double-dilution method. The class given is functional. Conditions: ATCC 19977, 504 h. In a few lines:
as §2

Series [5] relates to Mycobacterium intracellulare. Kind of series: Antibacterial activity against Mycobacterium intracellulare ATCC 13950 assessed as inhibition of bacterial growth incubated upto 3 weeks hrs by resazurin dye based double-dilution method. Conditions: ATCC 13950, 504 h. Type of series: functional. The gist of the method: as §2
The test system of the next series is Mycobacterium avium. The series is described as follows: Antibacterial activity against Mycobacterium avium ATCC 25921 assessed as inhibition of bacterial growth incubated upto 3 weeks hrs by resazurin dye based double-dilution method. The class given is functional. The settings on record: ATCC 25921, 504 h. The gist of the method:
as §2

The test system of series [6] is Mycobacterium tuberculosis. The series is described as follows: Antibacterial activity against Mycobacterium tuberculosis H37Ra ATCC NRS22 assessed as inhibition of bacterial growth incubated upto 3 weeks hrs by resazurin dye based double-dilution method. The class given is functional. Conditions: H37Ra ATCC NRS22, 504 h. In a few lines: as §2
A further series concerns HEK293. Kind of series: Cytotoxicity against human HEK293 cells assessed as reduction in cell viability at 200 uM incubated for 24 hrs by resazurin assay. The class given is toxicity, cell-based. Conditions: hek293, 24 h. The gist of the method: (§3)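 Resazurin viability assay in DMEM + 10% FBS, 1% penicillin/streptomycin, 37 °C, 5% CO₂. Seeding: HEK-293 and J774A.1 at 1×10^4 cells/mL, A549 at 5×10^3 cells/mL. After 24 h, compounds added (0.78-200 μM, 0.5% DMSO final). Resazurin added 24 h later, read after 6 h. 1% Triton X as positive control. Quadruplicate.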

The test system of series [7] is A549. The series is described as follows: Cytotoxicity against human A549 cells assessed as reduction in cell viability at 100 to 200 uM incubated for 24 hrs by resazurin assay. Conditions: a549, 24 h, dose 100-200 µM. The class given is toxicity, cell-based. The gist of the method: as §3
The test system of the next series is J774.A1. The series is described as follows: Cytotoxicity against mouse J774.A1 cells assessed as reduction in cell viability at 100 uM incubated for 24 hrs by resazurin assay. Conditions: j774.a1, 24 h. Type of series: toxicity, cell-based. The gist of the method:
as §3

Series [8] concerns A549. The series is described as follows: Cytotoxicity against human A549 cells assessed as reduction in cell viability at 100 uM incubated for 24 hrs by resazurin assay. Type of series: toxicity, cell-based. Conditions: a549, 24 h. The gist of the method:
as §3

For the molecule `O=C(CCCN1CCC(O)(c2ccc(Cl)cc2)CC1)c1ccc(Br)cc1`, the IC50 at N-acetyltransferase Eis is greater than 200 µM. Also, the MIC in [1] is no more than 1.25 µg/mL; in [2], greater than 10 µg/mL; in series [3], greater than 62.5 µM; in series [4], greater than 62.5 µM; in [5] it was greater than 62.5 µM; in the series with Mycobacterium avium, greater than 62.5 µM. The MIC in series [6] turned out to be 31.3 µM (≈ 13.7 µg/mL). For the same molecule, the results for the Activity result in the series on HEK293, with A549 [7] and in the series with J774.A1 were “Non-Toxic”, 70% and 100%, respectively.

Regarding `COc1ccc(C(=O)CCCN2CCC(O)(c3ccc(Cl)cc3)CC2)cc1`, at N-acetyltransferase Eis, the IC50 stood at 40 µM. The MIC in [1] is no more than 1.25 µg/mL; in series [2], greater than 10 µg/mL; in series [3], greater than 62.5 µM; in series [4] it was greater than 62.5 µM; in series [5], greater than 62.5 µM; with Mycobacterium avium, greater than 62.5 µM. For the same molecule, the minimal inhibitory concentration (MIC) in [6] came out at 62.5 µM (≈ 24.2 µg/mL). Also, the Activity result in the series with J774.A1 is “Toxic”; in the series on A549 [8], 78%.

As a reminder, the IC50 is the concentration that inhibits the measured activity by half. A word on the MIC: it is the smallest concentration in the dilution series that meets the test's criterion for growth inhibition.
